Data set [1] is described as follows: Tmax in Sprague-Dawley rat at 2 mg/kg, po. It counts as ADME, organism-based. Particulars: in vivo. Put shortly:
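Six male Sprague-Dawley rats (0.21–0.23 kg) dosed orally at 2.0 mg/kg; blood from orbital vein at 0–16 h into heparinized tubes; plasma protein precipitated with methanol plus internal standard. Quantified by UPLC–Q-TOF MS, ESI positive, single ion monitoring (m/z 367.2637); linear range 0.54–107 ng/ml.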

In data set [2] the test system is Mus musculus. As to the kind of experiment: Hypoglycemic activity in C57BL/6J DIO mouse assessed as decrease in blood glucose AUC at 0.3 to 3 mg/kg administered daily via oral gavage for 25 days by OGTT. Format: functional, organism-based. Put shortly: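 Male ob/ob or high-fat-diet C57BL/6J mice dosed daily by gavage at 0.3–3.0 mg/kg. OGTT: glucose 2 g/kg orally after overnight fast. ITT: insulin 0.6 U/kg i.p. after 4 h fast. Glucometer readings at 0, 40, 80 and 120 min; AUC computed from the curves.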

The test system of data set [3] is Mus musculus. As to the kind of experiment: Reduction of plasma LPS levels in ob/ob mouse at 1 mg/kg administered daily via oral gavage for 31 days by ELISA relative to vehicle-treated control. Format: functional. Also on record: scale not given: the % may be the effect or the level left. In outline:
(§1)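 Male ob/ob mice treated daily by gavage (soybean vehicle); plasma LPS and TNF-α quantified by ELISA kits. For antibiotic groups, ob/ob mice first received an oral antibiotic cocktail (ampicillin 1 g/L, vancomycin, neomycin, gentamycin, erythromycin) for three weeks, then 3.0 mg/kg/day; n = 8 per group.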
On the technique in general: An ELISA detects its analyte on a solid surface through an enzyme-linked reagent.

For data set [4], the system named is Mus musculus. As to the kind of experiment: Antiobesity activity in C57BL/6J DIO mouse assessed as reduction in weight gain at 3 mg/kg administered daily via oral gavage for 5 weeks relative to vehicle-treated control. Format: functional. Also on record: scale not given: the % may be the effect or the level left. In outline:
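Male C57BL/6J mice on high-fat diet, n = 8 per group, grouped by blood glucose and body weight. Daily oral gavage at 0.3, 1.0 or 3.0 mg/kg in soybean vehicle for 5 weeks. Vehicle groups were on normal diet and on high-fat diet.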

Data set [5] has as its system Mus musculus. Briefly: Reduction of plasma TNF-alpha levels in ob/ob mouse at 3 mg/kg administered daily via oral gavage for 31 days by ELISA relative to vehicle-treated control. Format: functional, organism-based. In outline: as §1
In data set [6] the test system is Mus musculus. Briefly: Decrease in nitrate levels in ob/ob mouse colonic lumen at 3 mg/kg administered daily via oral gavage for 31 days by Griess assay. Format: functional, organism-based. Put shortly: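 Male ob/ob mice dosed daily by gavage in soybean vehicle. Nitrate measured in intestinal contents by Griess assay.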
(In general: Griess reagent forms a coloured azo dye with nitrite.)

Data set [7] relates to Mus musculus. As to the kind of experiment: Hypolipidemic activity in antibiotic-treated ob/ob mouse assessed as decrease in plasma total cholesterol levels at 3 mg/kg administered daily via oral gavage for 3 weeks. It counts as functional, organism-based. Put shortly:
(§2)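 Male ob/ob mice pretreated three weeks with ampicillin (1 g/L), vancomycin, neomycin, gentamycin and erythromycin. Groups of n = 8 given 3.0 mg/kg/day orally in soybean vehicle versus vehicle. Plasma and hepatic lipids, fasting glucose, OGTT (glucose 2 g/kg after overnight fast) and HbA1c measured.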

Data set [8] deals with T1, 3-hydroxy-3-methylglutaryl-coenzyme A reductase (Sus scrofa, UniProt Q1W675).
T1 sequence (Q1W675 whole entry): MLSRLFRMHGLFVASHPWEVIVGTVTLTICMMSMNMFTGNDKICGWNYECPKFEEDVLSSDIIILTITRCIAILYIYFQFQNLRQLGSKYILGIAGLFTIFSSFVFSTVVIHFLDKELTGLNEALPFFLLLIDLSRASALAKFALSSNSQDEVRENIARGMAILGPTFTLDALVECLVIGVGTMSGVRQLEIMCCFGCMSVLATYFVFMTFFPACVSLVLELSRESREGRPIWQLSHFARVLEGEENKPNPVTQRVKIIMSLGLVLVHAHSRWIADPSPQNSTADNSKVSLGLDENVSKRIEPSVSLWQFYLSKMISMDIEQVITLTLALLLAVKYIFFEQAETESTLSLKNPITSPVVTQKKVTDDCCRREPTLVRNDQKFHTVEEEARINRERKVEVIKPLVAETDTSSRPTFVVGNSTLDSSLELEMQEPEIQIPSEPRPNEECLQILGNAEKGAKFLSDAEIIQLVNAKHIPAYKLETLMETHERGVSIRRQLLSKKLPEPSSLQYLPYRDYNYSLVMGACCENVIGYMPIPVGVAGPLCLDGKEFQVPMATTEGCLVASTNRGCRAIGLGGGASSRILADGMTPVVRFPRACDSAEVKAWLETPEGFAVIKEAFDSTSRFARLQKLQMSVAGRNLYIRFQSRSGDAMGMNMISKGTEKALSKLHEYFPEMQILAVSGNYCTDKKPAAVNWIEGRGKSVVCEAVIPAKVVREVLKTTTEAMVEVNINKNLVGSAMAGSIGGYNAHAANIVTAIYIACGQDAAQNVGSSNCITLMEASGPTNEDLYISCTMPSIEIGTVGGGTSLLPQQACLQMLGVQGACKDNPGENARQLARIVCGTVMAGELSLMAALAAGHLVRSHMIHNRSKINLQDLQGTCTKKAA
As to the kind of experiment: (§3) Inhibition of pig liver microsomal HMG-CoA reductase by colorimetric method. In outline: (§4)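 Pig liver microsomal HMG-CoA reductase; compounds tested at several concentrations, each in triplicate; control uses phosphate buffer instead of compound, blank uses buffer instead of enzyme. Absorbance read at 405 nm; % inhibition from blank-corrected OD of test versus control; IC50 fitted from the inhibition-concentration series.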
For orientation: Liver microsomes are a subcellular fraction often used to study metabolism.

Data set [9] addresses T2, 3-hydroxy-3-methylglutaryl-coenzyme A reductase (Sus scrofa) (UniProt Q1W675).
T2 sequence (whole entry): T1 sequence (Q1W675 whole entry)
Described as §3. In outline:
as §4

Data set [10] relates to Mus musculus. Briefly: Reduction of plasma LPS levels in ob/ob mouse at 3 mg/kg administered daily via oral gavage for 31 days by ELISA relative to vehicle-treated control. Format: functional. Also on record: scale not given: the % may be the effect or the level left. Put shortly:
as §1

The subject of data set [11] is Mus musculus. As to the kind of experiment: In vivo inhibition of alpha-glucosidase activity in ob/ob mouse assessed as reduction of blood glucose AUC at 0.3 to 3 mg/kg administered daily via oral gavage for 32 days by OMTT. It counts as functional, organism-based. In outline:
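Male ob/ob mice given 0.3–3.0 mg/kg daily by gavage; after overnight fast, sucrose (OSTT) or maltose (OMTT) 4.0 g/kg given orally; blood glucose by glucose meter at 0, 40, 80 and 120 min; AUC calculated from the time course.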

The test system of data set [12] is Mus musculus. As to the kind of experiment: Reduction of plasma LPS levels in antibiotic-treated ob/ob mouse at 3 mg/kg administered daily via oral gavage for 3 weeks by ELISA. It counts as functional, organism-based. Put shortly: as §1
A short description of data set [13]: Cmax in Sprague-Dawley rat at 2 mg/kg, po. Also on record: dose 2 mg/kg, route oral. The conditions noted are these: in vivo. Format: ADME, organism-based. In outline:
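Male Sprague-Dawley rats (n = 6, 0.21–0.23 kg), single oral dose 2.0 mg/kg. Orbital blood sampled 0–16 h into heparinized tubes. Plasma was protein-precipitated with methanol, with internal standard added. Quantified by UPLC-ESI(+)-QTOF-MS in SIM mode on a C18 column with a methanol/0.3% formic acid water gradient. Linear range 0.54–107 ng/ml.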

Data set [14] concerns Mus musculus. Briefly: Hypolipidemic activity in antibiotic-treated ob/ob mouse assessed as decrease in plasma free fatty acid levels at 3 mg/kg administered daily via oral gavage for 3 weeks. Format: functional, organism-based. In outline: as §2
Data set [15] has as its system Mus musculus. As to the kind of experiment: In vivo inhibition of alpha-glucosidase activity in ob/ob mouse assessed as accumulation of carbohydrate in lower part of small intestine at 3 mg/kg administered daily via oral gavage for 31 days. It counts as functional, organism-based.
Data set [16] deals with Mus musculus. As to the kind of experiment: Hypolipidemic activity in C57BL/6J DIO mouse assessed as decrease in plasma free fatty acid levels at 0.3 to 3 mg/kg administered daily via oral gavage for 5 weeks. It counts as functional, organism-based. In outline:
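High-fat-diet male C57BL/6J mice, n = 8 per group, daily gavage at 0.3–3.0 mg/kg in soybean vehicle for 5 weeks. Serum total cholesterol, triglycerides and free fatty acids measured.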

Calls of active or inactive are those of the source. The rule behind the calls is not given here.

Take `CC(C)=CCC/C(C)=C/CCC1=C[C@H](c2ccc(C(C)(C)C)cc2)OC1=O`: the Tmax in data set [1] amounted to 7 h. The outcome in the data set with Mus musculus [2], in the data set on Mus musculus [5], in the data set on Mus musculus [6] and in the data set on Mus musculus [16] was Active. Besides, the Activity in the data set on Mus musculus [3] is on record as 29.8%; in the data set on Mus musculus [4], 25.4%; with Mus musculus [10], 40.9%. In addition, the outcome with Mus musculus [7], in the data set with Mus musculus [12] and in the data set with Mus musculus [14] was inactive. Moreover, in [8], the IC50 is 5.82 µM. In addition, in data set [9], the inhibition result was “Dose-dependent effect”. For the same molecule, the inhibition result with Mus musculus [11] and in the data set on Mus musculus [15] was “Active” throughout. The molecule also registered a Cmax in data set [13] of 49.3 ng/mL.

Usually Tmax stands for the time from dosing to the highest level. In general, IC50 refers to the concentration that inhibits the measured activity by half. A word on the Cmax: it is the peak of the concentration-time curve.
